Tests used:
[1] = Drug uptake in mouse serum at 400 mg/kg, po measured at 15 mins by UPLC-MS/MS method; type: ADME, organism-based; settings: read-out: Drug uptake
Procedure, shortened: (§1)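 Single oral dose (400 mg/kg, 7 mice; 600 mg/kg, 6 mice), dissolved in DMSO and suspended in 0.5% hydroxyethylcellulose–0.1% Tween 80. Blood taken by cardiac puncture under chloroform, one mouse per time point, 15–120 min. Serum proteins precipitated with 2 volumes acetonitrile; analysed by UPLC-MS/MS against blank human serum calibration. Half-life read from the concentration–time curve.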

[2] = molecular target: Botulinum neurotoxin type A (Clostridium botulinum) (UniProt P0DPI0); test: Inhibition of Clostridium botulinum BoNT/A light chain at 20 uM using P39 as substrate preincubated for 10 mins followed by substrate addition measured after 10 mins by HPLC method relative to control
Procedure, shortened: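 Purified BoNT/A light chain (20 nM) with 0.2 mg/mL BSA in 50 mM HEPES pH 7.4, preincubated with compound for 10 min at room temperature. Cleavage fragments were separated by reversed-phase HPLC (214/280 nm). Percent inhibition was taken from fragment peak areas with vs without compound. Mean of three experiments.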

[3] = Drug uptake in mouse serum at 600 mg/kg, po measured at 120 mins by UPLC-MS/MS method; type: ADME, organism-based; settings: read-out: Drug uptake; procedure, shortened: as §1
Liver [4] = test: Half life in mouse liver microsomes; type: ADME, microsome
Procedure, shortened: (§2)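 Substrate-depletion assay: compound incubated with human or mouse liver microsomes for 1 h at 37°C. Half-life and intrinsic clearance derived from compound loss.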

Mus musculus [5] = test: Half life in mouse at 400 mg/kg, po by UPLC-MS/MS method; type: ADME, organism-based; settings: in vivo; procedure, shortened: as §1
Mus musculus [6] = test: Toxicity in mouse assessed as effect on behavior at 160 mg/kg, po administered for 3 days measured 2 times a day for 30 days; type: organism-based; settings: in vivo, 720 h
Procedure, shortened: (§3)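 Groups of five healthy mice were dosed per os for three consecutive days, suspended in 0.5% hydroxyethylcellulose–0.1% Tween 80. Behaviour and appearance were monitored twice daily for 30 days, with survival assessed at 30 days. Non-toxic was defined as all 5 surviving with normal appearance and behaviour.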

Mus musculus [7] = test: Cmax in mouse at 600 mg/kg, po by UPLC-MS/MS method; type: ADME, organism-based; set-up: dose 600 mg/kg, route oral; settings: in vivo; procedure, shortened: as §1
Plasma = test: Metabolic stability in human plasma assessed as compound remaining after 1 hr; type: ADME, cell-free
Procedure, shortened: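 Compound incubated in human plasma for 1 h at 37°C; percent remaining determined.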

[8] = Drug uptake in mouse serum at 400 mg/kg, po measured at 60 mins by UPLC-MS/MS method; type: ADME, organism-based; settings: read-out: Drug uptake; procedure, shortened: as §1
[9] = Drug uptake in mouse serum at 600 mg/kg, po measured at 45 mins by UPLC-MS/MS method; type: ADME, organism-based; settings: read-out: Drug uptake; procedure, shortened: as §1
Liver [10] = test: Half life in human liver microsomes; type: ADME, microsome; procedure, shortened: as §2
Cytochrome P450 3A4 [11] = molecular target: T1, Cytochrome P450 3A4 (Homo sapiens, UniProt P08684); test: Inhibition of CYP3A4 (unknown origin) using BQ as substrate; type: ADME
Procedure, shortened: (§4)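 Active CYP450 enzyme incubated at 37°C for a set time with a fluorogenic probe substrate (BQ, DBF or BFC for CYP3A4; CEC for CYP2C19; AMMC for CYP2D6). IC50 derived from net fluorescent signal.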

Cytochrome P450 3A4 [12] = molecular target: T1, Cytochrome P450 3A4; test: Inhibition of CYP3A4 (unknown origin) using BFC as substrate; type: ADME; procedure, shortened: as §4
[13] = Drug uptake in mouse serum at 400 mg/kg, po measured at 45 mins by UPLC-MS/MS method; type: ADME, organism-based; settings: read-out: Drug uptake; procedure, shortened: as §1
Mus musculus [14] = test: Toxicity in mouse assessed as effect on appearance at 160 mg/kg, po administered for 3 days measured 2 times a day for 30 days; type: organism-based; settings: in vivo, 720 h; procedure, shortened: as §3
Mus musculus [15] = test: Time at which drug concentration stays above 3 uM in mouse at 600 mg/kg, po by UPLC-MS/MS method; type: ADME, organism-based; settings: in vivo
Procedure, shortened: (§5)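 Single oral dose in DMSO suspended in 0.5% hydroxyethylcellulose–0.1% Tween 80, given to 7 (400 mg/kg) or 6 (600 mg/kg) mice. Serum came from cardiac puncture under chloroform, one mouse per time point, 15–120 min. Acetonitrile-precipitated serum was analysed by UPLC-MS/MS against calibration in blank human serum.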

[16] = molecular target: T2, Botulinum neurotoxin type A (Clostridium botulinum, UniProt P0DPI0); test: (§6) Inhibition of Clostridium botulinum BoNT/A holotoxin-mediated SNAP-25 cleavage in mouse HBG3 cell-derived motor neurons preincubated for 30 mins followed by intoxication measured after 4 hrs by Western blot method
[17] = molecular target: Botulinum neurotoxin type A (Clostridium botulinum) (UniProt P0DPI0); test: as §6
Mus musculus [18] = test: Drug metabolism in mouse assessed as M+16 metabolite formation at 400 to 600 mg/kg, po by UPLC-MS/MS method; type: ADME, organism-based; settings: in vivo
[19] = Solubility of the compound at pH 7.4 by light scattering-based laser nephelometric method; type: physicochemical; settings: buffer
Procedure, shortened: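 Solubility measured by laser nephelometry (light scattering), pH 7.4, n=3.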

[20] = Octanol/TBS buffer distribution co-efficient, […] by shake flask method; type: physicochemical; settings: octanol/water
[21] = molecular target: T2, Botulinum neurotoxin type A
Mus musculus [22] = test: AUC (0 to 120 mins) in mouse at 400 mg/kg, po by UPLC-MS/MS method; type: ADME, organism-based; set-up: dose 400 mg/kg, time < 2 hr, route oral; settings: in vivo, 2 h
[23] = Drug uptake in mouse serum at 600 mg/kg, po measured at 30 mins by UPLC-MS/MS method; type: ADME, organism-based; settings: read-out: Drug uptake; procedure, shortened: as §1
Mus musculus [24] = test: Toxicity in mouse assessed as effect on behavior at 400 to 600 mg/kg, po administered as single dose measured 2 times a day for 30 days; type: organism-based; settings: in vivo, 720 h
Procedure, shortened: (§7)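 Two groups of 5 healthy mice each received one oral dose, 400 or 600 mg/kg. Survival, appearance and behaviour were followed for 30 days. Non-toxic was defined as all 5 surviving with normal appearance and behaviour.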

Mus musculus [25] = test: AUC (0 to 120 mins) in mouse at 600 mg/kg, po by UPLC-MS/MS method; type: ADME, organism-based; set-up: dose 600 mg/kg, time < 2 hr, route oral; settings: in vivo, 2 h
[26] = Drug uptake in mouse serum at 400 mg/kg, po measured at 22 mins by UPLC-MS/MS method; type: ADME, organism-based; settings: read-out: Drug uptake; procedure, shortened: as §1
Liver [27] = test: Intrinsic clearance in human liver microsomes after 1 hr; type: ADME, microsome; procedure, shortened: as §2
Mus musculus [28] = test: Time at which drug concentration stays above 3 uM in mouse at 400 mg/kg, po by UPLC-MS/MS method; type: ADME, organism-based; settings: in vivo; procedure, shortened: as §5
Serum = test: Drug uptake in mouse serum at 400 mg/kg, po measured at 90 mins by UPLC-MS/MS method; type: ADME, organism-based; settings: in vivo, 1.5 h, BLD = below limit of detection; procedure, shortened: as §1
Mus musculus [29] = test: Cmax in mouse at 400 mg/kg, po by UPLC-MS/MS method; type: ADME, organism-based; set-up: dose 400 mg/kg, route oral; settings: in vivo; procedure, shortened: as §1
[30] = Apparent permeability across basolateral to apical side in MDCK cells expressing MDR1 after 1 hr; type: ADME, cell-based, Canis lupus familiaris; settings: dog
Procedure, shortened: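 MDR1-transfected MDCK cell monolayer; compound applied to the basolateral compartment and incubated 1 h at 37°C. Apparent permeability measured in the B→A direction.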

[31] = Drug uptake in mouse serum at 400 mg/kg, po measured at 30 mins by UPLC-MS/MS method; type: ADME, organism-based; settings: read-out: Drug uptake; procedure, shortened: as §1
Mus musculus [32] = test: Toxicity in mouse assessed as effect on survival at 400 to 600 mg/kg, po administered as single dose measured after 30 days; type: organism-based; settings: in vivo, 720 h; procedure, shortened: as §7
Cytochrome P450 2D6 = Cytochrome P450 2D6 (Homo sapiens, UniProt P10635); test: Inhibition of CYP2D6 (unknown origin) using AMMC as substrate; type: ADME; procedure, shortened: as §4
Sequence of Cytochrome P450 2D6 (P10635 whole entry): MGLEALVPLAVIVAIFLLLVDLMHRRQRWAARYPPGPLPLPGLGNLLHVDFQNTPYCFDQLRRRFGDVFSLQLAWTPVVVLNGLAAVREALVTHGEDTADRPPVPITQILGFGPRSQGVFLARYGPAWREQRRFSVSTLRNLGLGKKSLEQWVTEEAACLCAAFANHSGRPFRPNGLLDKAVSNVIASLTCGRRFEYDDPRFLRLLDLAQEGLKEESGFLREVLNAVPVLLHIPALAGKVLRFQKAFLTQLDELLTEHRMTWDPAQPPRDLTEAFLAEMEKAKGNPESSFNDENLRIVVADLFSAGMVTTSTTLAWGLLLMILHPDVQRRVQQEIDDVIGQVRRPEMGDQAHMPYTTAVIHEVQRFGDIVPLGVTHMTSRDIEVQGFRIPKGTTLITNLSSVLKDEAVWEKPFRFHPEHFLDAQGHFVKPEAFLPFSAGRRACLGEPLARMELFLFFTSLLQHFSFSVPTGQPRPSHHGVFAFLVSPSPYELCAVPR

T1 sequence (P08684 whole entry): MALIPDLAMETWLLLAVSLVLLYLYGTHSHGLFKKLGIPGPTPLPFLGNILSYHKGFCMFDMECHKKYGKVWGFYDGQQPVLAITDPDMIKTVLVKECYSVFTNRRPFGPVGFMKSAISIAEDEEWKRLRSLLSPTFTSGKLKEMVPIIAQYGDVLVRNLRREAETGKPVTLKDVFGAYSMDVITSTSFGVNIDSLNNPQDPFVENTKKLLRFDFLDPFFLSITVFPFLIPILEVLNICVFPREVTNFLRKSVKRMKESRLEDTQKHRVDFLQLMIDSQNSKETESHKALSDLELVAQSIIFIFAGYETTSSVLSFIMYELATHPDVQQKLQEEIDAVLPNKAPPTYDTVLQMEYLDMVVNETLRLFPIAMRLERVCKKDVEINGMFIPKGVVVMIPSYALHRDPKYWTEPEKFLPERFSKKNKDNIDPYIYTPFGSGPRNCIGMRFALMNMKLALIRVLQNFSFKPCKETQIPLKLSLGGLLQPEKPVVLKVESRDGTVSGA

For `CC(=O)O[C@H]1C[C@H]2[C@@H]([C@H](OC(C)=O)C[C@@H]3C[C@H](N)CC[C@@]32C)[C@@H]2CC[C@H]([C@H](C)CCCNCCCCNc3ccnc4cc(Cl)ccc34)[C@@]12C`, which concentration at 0.25 h [1] is on record?
The concentration at 0.25 h was 3.3 µM.

What about the inhibition [2] of the same compound?
Its inhibition is 66%.

And the concentration at 2 h [3]?
Its concentration at 2 h is 2.4 µM.

And the t1/2 (Liver [4])?
The t1/2 was greater than 1 h.

What about the t1/2 (Mus musculus [5]) of the same compound?
The t1/2 was 0.717 h.

And the Activity (Mus musculus [6])?
Its Activity is “Non-Toxic”.

What about the Cmax (Mus musculus [7]) of the same compound?
Its Cmax is 11.9 µM.

What about the Stability (Plasma) of the same compound?
The Stability was greater than 85%.

And the concentration at 1 h [8]?
The concentration at 1 h was 2.8 µM.

What about the concentration at 0.75 h [9] of the same compound?
Its concentration at 0.75 h is 3.1 µM.

And the t1/2 (Liver [10])?
The t1/2 was greater than 1 h.

And the IC50 (Cytochrome P450 3A4 [11])?
The IC50 was 1.1 µM.

What about the IC50 (Cytochrome P450 3A4 [12]) of the same compound?
Its IC50 is 1.4 µM.

And the concentration at 0.75 h [13]?
Its concentration at 0.75 h is 3.3 µM.

What about the Activity (Mus musculus [14]) of the same compound?
The Activity was “Non-Toxic”.

What about the Time (Mus musculus [15]) of the same compound?
Its Time is greater than 45 min.

And the IC50 [16]?
The IC50 was 10 µM.

And the inhibition [17]?
Its inhibition is “Dose-dependent effect”.

What about the Drug metabolism (Mus musculus [18]) of the same compound?
Its Drug metabolism is “Metabolite_Notdetected”.

What about the solubility kinetic [19] of the same compound?
The solubility kinetic was greater than 50 µg/mL.

And the logD [20]?
Its logD is 2.07.

What about the IC50 [21] of the same compound?
Its IC50 is 8 µM.

What about the AUC (Mus musculus [22]) of the same compound?
The AUC was 253 µM·min.

And the concentration at 0.5 h [23]?
Its concentration at 0.5 h is 5.9 µM.

What about the Activity (Mus musculus [24]) of the same compound?
Its Activity is “Non-Toxic”.

And the AUC (Mus musculus [25])?
The AUC was 526 µM·min.

What about the concentration at 22 min [26] of the same compound?
The concentration at 22 min was 7.8 µM.

And the CLH (Liver [27])?
Its CLH is less than 23 µL/min/mg.

And the Time (Mus musculus [28])?
The Time was greater than 45 min.

And the Drug uptake (Serum)?
Its Drug uptake is “Bld”.

And the Cmax (Mus musculus [29])?
Its Cmax is 7.8 µM.

What about the Papp [30] of the same compound?
Its Papp is 24.6 ×10⁻⁶ cm/s.

And the concentration at 0.5 h [31]?
The concentration at 0.5 h was 4 µM.

And the Activity (Mus musculus [32])?
Its Activity is “Non-Toxic”.

And the IC50 (Cytochrome P450 2D6)?
The IC50 was greater than 10 µM.

Source: ChEMBL document CHEMBL4024803, “New Steroidal 4-Aminoquinolines Antagonize Botulinum Neurotoxin Serotype A in Mouse Embryonic Stem Cell Derived Motor Neurons in Postintoxication Model” (J Med Chem, 2018)
